According to ChEMBL document CHEMBL3085643, “Synthesis and evaluation in monkey of [(18)F]4-fluoro-N-methyl-N-(4-(6-(methylamino)pyrimidin-4-yl)thiazol-2-yl)benzamide ([(18)F]FIMX): a promising radioligand for PET imaging of brain metabotropic glutamate receptor 1 (mGluR1)” (J Med Chem, 2013):

Legend:
[1] = Biodistribution in iv dosed rhesus monkey cerebellum measured at 2 hrs by PET analysis; type: ADME, organism-based, Macaca mulatta; details: in vivo
How it was run: (§1)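 Baseline brain PET in rhesus monkey: radioligand given intravenously (4.6–6.58 mCi; specific activity 1.67–4.18 Ci/μmol at injection). Ketamine induction (10 mg/kg, i.m.), then 1.6% isoflurane in O₂; head held in a stereotaxic frame. Scan run 120 min in 33 frames (30 s–5 min). Regional uptake taken from regions of interest, cerebellar grey matter delineated by isocontour, expressed as SUV; decay-corrected.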

[2] = tested on: Hippocampus; test: Biodistribution in iv dosed rhesus monkey hippocampus by PET analysis; type: ADME, organism-based, Macaca mulatta; details: in vivo; how it was run: as §1
[3] = Fraction unbound in human plasma by radio-HPLC analysis; type: ADME, cell-free
[4] = Biodistribution in iv dosed rhesus monkey cerebellum measured at 12 mins by PET analysis; type: ADME, organism-based, Macaca mulatta; details: in vivo, 0.2 h; how it was run: as §1
[5] = tested on: Plasma; test: Biodistribution in rhesus monkey plasma assessed as radiometabolite [18F]-E level at 5.24 mCi, iv after 60 mins by radio-HPLC analysis; type: ADME, organism-based, Macaca mulatta; details: in vivo, 1 h
How it was run: (§2)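 Single rhesus monkey (7.0 kg) given the radioligand iv (5.24 mCi; 1.4 nmol/kg). Venous blood drawn at 10, 30, 60 and 120 min. Separated plasma analysed by radio-HPLC on a C18 radial-compression column, eluted at 2.0 mL/min with MeOH:H₂O:Et₃N (65:35:0.1). Parent and radiometabolites given as percent of plasma radioactivity; blood-component radioactivity expressed as SUV; decay-corrected.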

[6] = tested on: Brain; test: Biodistribution in iv dosed rhesus monkey brain administered 5 mins post mGluR1 antagonist JNJ-16259685-challenge by PET analysis; type: organism-based, Macaca mulatta; details: in vivo
How it was run: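 Receptor preblock in the baseline monkey on a separate day: JNJ-16259685 (3 mg/kg) given i.v. 5 min before the i.v. [18F] radioligand (4.6–6.58 mCi). Under ketamine/isoflurane anesthesia in a stereotaxic frame, the brain was scanned with microPET for 120 min in 33 frames. Regional time–activity curves expressed as SUV.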

[7] = Biodistribution in iv dosed rhesus monkey thalamus by PET analysis; type: ADME, organism-based, Macaca mulatta; details: in vivo; how it was run: as §1
[8] = Metabolic stability in rhesus monkey plasma assessed as compound remaining after 30 mins by radio-HPLC analysis; type: ADME, cell-free, Macaca mulatta; details: read-out: Stability
How it was run: (§3)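 Radioligand incubated in rhesus monkey whole blood or plasma at room temperature for at least 30 min. Blood lysed with water for 30 s; samples deproteinized with MeCN and spun at 10,000 g. Supernatants analysed by radio-HPLC; precipitates counted to give extraction efficiency. Percent unchanged parent divided by radiochemical purity.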

[9] = tested on: Plasma; test: Biodistribution in rhesus monkey plasma assessed as radiometabolite [18F]-A level at 5.24 mCi, iv after 60 mins by radio-HPLC analysis; type: ADME, organism-based, Macaca mulatta; details: in vivo, 1 h; how it was run: as §2
[10] = tested on: Plasma; test: Biodistribution in rhesus monkey plasma assessed as radiometabolite [18F]-C level at 5.24 mCi, iv after 60 mins by radio-HPLC analysis; type: ADME, organism-based, Macaca mulatta; details: in vivo, 1 h; how it was run: as §2
[11] = Biodistribution in iv dosed rhesus monkey skull by PET analysis; type: ADME, organism-based, Macaca mulatta; details: in vivo; how it was run: as §1
[12] = tested on: Plasma; test: Biodistribution in rhesus monkey plasma assessed as radiometabolite [18F]-B level at 5.24 mCi, iv after 60 mins by radio-HPLC analysis; type: ADME, organism-based, Macaca mulatta; details: in vivo, 1 h; how it was run: as §2
[13] = tested on: Brain; test: Biodistribution in iv dosed rhesus monkey brain administered 30 mins prior to […]-challenge by PET analysis; type: ADME, organism-based, Macaca mulatta; details: in vivo, 0.5 h, in the assay text read “mGluR5 ligand” for “mGluR1 ligand”
How it was run: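 Third rhesus monkey (8.1 kg): the mGluR5-selective ligand MTEP (5 mg/kg) given i.v. 30 min after the i.v. [18F] radioligand. Anesthesia was ketamine then isoflurane, with the head in a stereotaxic frame. A 120-min microPET acquisition in 33 frames was run, and regional washout expressed as SUV.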

[14] = tested on: Blood; test: Biodistribution in rhesus monkey whole blood at 5.24 mCi, iv up to 150 mins by radio-HPLC analysis; type: ADME, organism-based, Macaca mulatta; details: in vivo, 2 h, in the assay text read “120 mins” for “150 mins”
How it was run: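 Venous blood sampled after iv injection of radioligand (5.24 mCi; 1.4 nmol/kg) in one 7.0 kg rhesus monkey. Whole-blood radioactivity was gamma-counted, decay-corrected and expressed as SUV.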

[15] = tested on: Brain; test: Biodistribution in iv dosed rhesus monkey brain measured up to 120 mins by PET analysis; type: ADME, organism-based, Macaca mulatta; details: in vivo, 2 h
How it was run: (§4)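 Baseline scans in rhesus monkey given the [18F] radioligand i.v. (4.6–6.58 mCi; specific activity 1.67–4.18 Ci/μmol at injection). Ketamine 10 mg/kg i.m. induction, then 1.6% isoflurane/98.4% O2, with the head in a stereotaxic frame. microPET Focus 220 scanning for 120 min in 33 frames (30 s–5 min). Regional uptake, including isocontour-delineated cerebellar grey matter, expressed as SUV.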

[16] = Metabolic stability in rhesus monkey whole blood assessed as compound remaining after 30 mins by radio-HPLC analysis; type: ADME, tissue-based, Macaca mulatta; details: read-out: Stability; how it was run: as §3
[17] = tested on: Plasma; test: Biodistribution in rhesus monkey plasma at 5.24 mCi, iv after 2 hrs by radio-HPLC analysis; type: ADME, organism-based, Macaca mulatta; details: in vivo; how it was run: as §2
[18] = Octanol-sodium phosphate buffer distribution coefficient, log D of the compound at pH 7.4; type: physicochemical
How it was run: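 Measured LogD of the [18F]-labelled compound: distribution between n-octanol and 0.15 M sodium phosphate buffer, pH 7.4; n = 6.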

[19] = Fraction unbound in rhesus monkey plasma by radio-HPLC analysis; type: ADME, cell-free, Macaca mulatta
[20] = Biodistribution in iv dosed rhesus monkey cerebellum measured at 90 mins by PET analysis; type: ADME, organism-based, Macaca mulatta; details: in vivo, 1.5 h; how it was run: as §1
[21] = Biodistribution in iv dosed rhesus monkey anterior cingulate by PET analysis; type: ADME, organism-based, Macaca mulatta; details: in vivo; how it was run: as §4
[22] = tested on: Plasma; test: Biodistribution in rhesus monkey plasma at 5.24 mCi, iv after 60 mins by radio-HPLC analysis; type: ADME, organism-based, Macaca mulatta; details: in vivo, 1 h; how it was run: as §2
[23] = tested on: Brain; test: Biodistribution in iv dosed rhesus monkey brain administered 30 mins prior to mGluR1 antagonist JNJ-16259685-challenge by PET analysis; type: organism-based, Macaca mulatta; details: in vivo, 0.5 h
How it was run: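 Displacement challenge in a second rhesus monkey: JNJ-16259685 (3 mg/kg) given i.v. 30 min after the i.v. [18F] radioligand injection. Anesthesia was ketamine 10 mg/kg i.m. then 1.6% isoflurane. The brain was scanned with microPET for 120 min in 33 frames, and regional radioactivity expressed as SUV.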

[24] = Biodistribution in iv dosed rhesus monkey putamen by PET analysis; type: ADME, organism-based, Macaca mulatta; details: in vivo; how it was run: as §1
[25] = tested on: Plasma; test: Biodistribution in rhesus monkey plasma at 5.24 mCi, iv measured at 31 mins by radio-HPLC analysis; type: ADME, organism-based, Macaca mulatta; details: in vivo; how it was run: as §2
[26] = tested on: Plasma; test: Biodistribution in rhesus monkey plasma assessed as radiometabolite [18F]-D level at 5.24 mCi, iv after 60 mins by radio-HPLC analysis; type: ADME, organism-based, Macaca mulatta; details: in vivo, 1 h; how it was run: as §2
[27] = Biodistribution in iv dosed rhesus monkey frontal cortex by PET analysis; type: ADME, organism-based, Macaca mulatta; details: in vivo; how it was run: as §1

## CNc1cc(-c2csc(N(C)C(=O)c3ccc([18F])cc3)n2)ncn1
[1]
  SUV: 2.8
[2]
  SUV: 2.5
[3]
  fraction unbound: 0.0114
[4]
  SUV: 5.3
[5]
  Drug uptake: 21%
[6]
  Drug uptake: Active
[7]
  SUV: 2.9
[8]
  remaining at 0.5 h: 98.9%
[9]
  Drug uptake: 19%
[10]
  Drug uptake: 10%
[11]
  Drug uptake: Not Active
[12]
  Drug uptake: 23%
[13]
  Drug uptake: Active
[14]
  Drug uptake: Active
[15]
  Drug uptake: Active
[16]
  remaining at 0.5 h: 98.1%
[17]
  Drug uptake: Active
[18]
  logD: 2.52
[19]
  fraction unbound: 0.0123
[20]
  SUV: 3.32
[21]
  SUV: 2.4
[22]
  Drug uptake: 26%
[23]
  Drug uptake: Active
[24]
  SUV: 2.5
[25]
  Drug uptake: 31%
[26]
  Drug uptake: 1%
[27]
  SUV: 2.7
